According to ChEMBL document CHEMBL4196175, “First SAR Study for Overriding NRAS Mutant Driven Acute Myeloid Leukemia” (J Med Chem, 2018):
Calls of active or inactive are those of the source. No cut-off for these calls is given here.

Key:
[1] = biological target: Serine/threonine-protein kinase SIK1 (Homo sapiens) (UniProt P57059); assay: Inhibition of human SIK1 at 1 uM relative to control
[2] = biological target: Epithelial discoidin domain-containing receptor 1 (Homo sapiens) (UniProt Q08345); assay: Inhibition of human DDR1 at 1 uM relative to control
[3] = biological target: Fibroblast growth factor receptor 2 (Homo sapiens) (UniProt P21802); assay: Inhibition of human FGFR2 at 1 uM relative to control
[4] = biological target: Tyrosine-protein kinase Lyn (Homo sapiens) (UniProt P07948); details: 1 uM
OCI-AML-3 [5] = assay: Antileukemic activity against human OCI-AML3 cells harboring NRAS-Q61L mutant xenografted in immunodeficient mouse assessed as tumor volume at 25 mg/kg/day, po qd administered on day 21 post implantation measured on day 20 post dose (reference value: 100%); format: functional
[6] = biological target: Ephrin type-B receptor 1 (Homo sapiens) (UniProt P54762); assay: Inhibition of human EphB1 at 1 uM relative to control
[7] = biological target: Macrophage colony-stimulating factor 1 receptor (Homo sapiens) (UniProt P07333); assay: Inhibition of human FMS at 1 uM relative to control
[8] = biological target: Tyrosine-protein kinase HCK (Homo sapiens) (UniProt P08631); assay: Inhibition of human HCK at 1 uM relative to control
Activated CDC42 kinase 1 [9] = biological target: T1, Activated CDC42 kinase 1 (Homo sapiens, UniProt Q07912); assay: Inhibition of ACK1 in human OCI-AML3 cells harboring NRAS Q61L mutant assessed as reduction in AKT phosphorylation at S473 after 2 hrs by Western blot analysis; format: cell-based
Summary of the method: (§1)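 Ba/F3-NRAS-G12D or OCI-AML3 cells exposed 2 h to compounds (1 µM, or a dose series in OCI-AML3); phospho-p70S6K1, phospho-AKT S473, phospho-JNK and phospho-p38 assessed by western blot, actin as loading control.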

[10] = biological target: Proto-oncogene tyrosine-protein kinase receptor Ret (Homo sapiens) (UniProt P07949); assay: Inhibition of human RET at 1 uM relative to control
[11] = biological target: Serine/threonine-protein kinase A-Raf (Homo sapiens) (UniProt P10398); assay: Inhibition of human ARAF at 1 uM relative to control
[12] = biological target: Serine/threonine-protein kinase B-raf (Homo sapiens) (UniProt P15056); assay: Inhibition of human BRAF at 1 uM relative to control
OCI-AML-3 [13] = assay: Induction of apoptosis in human OCI-AML3 cells harboring NRAS Q61L mutant assessed as decrease in mcl1 levels at 1 uM after 24 hrs by Western blot analysis; format: functional, cell-based
Summary of the method: (§2)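 Cells treated 24 h with indicated concentrations (1 µM; 5 µM also used in Ba/F3-NRAS-G12D); cleaved PARP, cleaved caspase 3, bcl-2 and MCL1 detected by western blot with actin as loading control.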

BaF3 [14] = assay: Induction of apoptosis in mouse BA/F3 cells expressing NRAS-G12D mutant assessed as increase in cleaved caspase-3 levels at 5 uM after 24 hrs by Western blot analysis; format: functional, cell-based; summary of the method: as §2
[15] = biological target: T2, Mitogen-activated protein kinase kinase kinase kinase 2 (Homo sapiens) (UniProt Q12851); details: 1 uM
T2 sequence (whole entry): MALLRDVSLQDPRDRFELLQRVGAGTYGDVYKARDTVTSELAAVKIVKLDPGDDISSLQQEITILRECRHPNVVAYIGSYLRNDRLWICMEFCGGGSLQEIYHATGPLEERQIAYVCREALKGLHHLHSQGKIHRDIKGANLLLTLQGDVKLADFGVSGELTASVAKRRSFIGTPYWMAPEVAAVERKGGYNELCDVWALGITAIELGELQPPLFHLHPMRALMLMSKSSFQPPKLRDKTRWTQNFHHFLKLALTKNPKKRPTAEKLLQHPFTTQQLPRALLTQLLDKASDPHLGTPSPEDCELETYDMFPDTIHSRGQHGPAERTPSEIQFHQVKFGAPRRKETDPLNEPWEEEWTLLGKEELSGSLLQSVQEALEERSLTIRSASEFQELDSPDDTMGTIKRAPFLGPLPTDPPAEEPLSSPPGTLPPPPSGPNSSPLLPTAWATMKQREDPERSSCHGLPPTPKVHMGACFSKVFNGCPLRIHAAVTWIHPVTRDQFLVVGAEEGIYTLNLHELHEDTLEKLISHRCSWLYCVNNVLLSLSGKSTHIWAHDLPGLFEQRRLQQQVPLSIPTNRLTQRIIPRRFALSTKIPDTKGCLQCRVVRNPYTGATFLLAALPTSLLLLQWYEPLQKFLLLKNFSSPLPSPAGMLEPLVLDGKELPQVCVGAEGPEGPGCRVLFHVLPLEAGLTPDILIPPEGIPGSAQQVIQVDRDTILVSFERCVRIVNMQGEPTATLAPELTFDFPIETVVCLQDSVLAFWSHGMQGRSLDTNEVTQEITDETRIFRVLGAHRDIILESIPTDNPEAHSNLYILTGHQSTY

[16] = biological target: T2, Mitogen-activated protein kinase kinase kinase kinase 2 (Homo sapiens); assay: Inhibition of GCK in human OCI-AML3 cells harboring NRAS Q61L mutant assessed as reduction in p38 phosphorylation at Thr180/Tyr182 after 2 hrs by Western blot analysis; format: cell-based; summary of the method: as §1
BaF3 [17] = assay: Antileukemic activity against mouse BA/F3 cells harboring NRAS-G12D mutant allografted in immunodeficient mouse assessed as median survival time at 25 mg/kg/day, po qd administered on day 6 post implantation (reference value: 23 days); format: functional
[18] = biological target: RAF proto-oncogene serine/threonine-protein kinase (Homo sapiens) (UniProt P04049); details: 1 uM
Activated CDC42 kinase 1 [19] = biological target: T1, Activated CDC42 kinase 1; details: 1 uM
[20] = Cmax in mouse at 10 mg/kg, po; format: ADME, organism-based; parameters: dose 10 mg/kg, route oral; details: in vivo
[21] = biological target: Tyrosine-protein kinase CSK (Homo sapiens) (UniProt P41240); assay: Inhibition of human CSK at 1 uM relative to control
[22] = biological target: Mitogen-activated protein kinase 14 (Homo sapiens) (UniProt Q16539); assay: Inhibition of human p38alpha at 1 uM relative to control
[23] = biological target: Tyrosine-protein kinase Yes (Homo sapiens) (UniProt P07947); assay: Inhibition of human YES at 1 uM relative to control
[24] = Tmax in mouse at 10 mg/kg, po; format: ADME, organism-based; details: in vivo
BaF3 [25] = assay: Induction of apoptosis in mouse BA/F3 cells expressing NRAS-G12D mutant assessed as decrease in bcl2 levels at 1 uM after 24 hrs by Western blot analysis; format: functional, cell-based; summary of the method: as §2

T1 sequence (Q07912 whole entry, looked up): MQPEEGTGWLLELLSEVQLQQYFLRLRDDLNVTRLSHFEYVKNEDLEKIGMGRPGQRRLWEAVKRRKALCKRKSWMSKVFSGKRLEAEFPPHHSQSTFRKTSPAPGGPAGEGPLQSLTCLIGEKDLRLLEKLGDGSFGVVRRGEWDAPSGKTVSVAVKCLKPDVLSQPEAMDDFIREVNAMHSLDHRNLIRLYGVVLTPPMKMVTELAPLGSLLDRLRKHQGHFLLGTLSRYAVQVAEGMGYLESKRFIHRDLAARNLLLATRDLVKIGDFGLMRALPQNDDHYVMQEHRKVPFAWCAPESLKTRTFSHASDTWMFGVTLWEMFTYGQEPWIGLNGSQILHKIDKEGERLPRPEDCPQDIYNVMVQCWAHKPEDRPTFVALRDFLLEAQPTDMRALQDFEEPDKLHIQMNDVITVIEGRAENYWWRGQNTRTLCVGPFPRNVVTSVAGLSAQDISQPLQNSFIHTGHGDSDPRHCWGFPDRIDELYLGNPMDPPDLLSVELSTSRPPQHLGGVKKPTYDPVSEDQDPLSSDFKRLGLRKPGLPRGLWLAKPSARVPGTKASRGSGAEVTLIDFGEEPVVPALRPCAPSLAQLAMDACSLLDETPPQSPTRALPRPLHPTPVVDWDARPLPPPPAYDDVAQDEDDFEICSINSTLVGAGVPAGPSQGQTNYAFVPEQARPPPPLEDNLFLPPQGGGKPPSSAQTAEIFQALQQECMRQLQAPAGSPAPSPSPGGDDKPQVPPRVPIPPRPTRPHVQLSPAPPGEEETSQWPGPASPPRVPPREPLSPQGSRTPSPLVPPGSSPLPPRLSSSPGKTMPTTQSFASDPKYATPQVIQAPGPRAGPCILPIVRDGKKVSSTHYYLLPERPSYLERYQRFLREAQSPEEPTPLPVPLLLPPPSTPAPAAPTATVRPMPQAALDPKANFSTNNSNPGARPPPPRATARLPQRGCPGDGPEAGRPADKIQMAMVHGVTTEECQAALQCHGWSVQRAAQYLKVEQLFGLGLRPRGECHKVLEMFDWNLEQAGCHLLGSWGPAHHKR
Sequence of Serine/threonine-protein kinase SIK1 (Homo sapiens) (P57059 whole entry, the tested form may be a part): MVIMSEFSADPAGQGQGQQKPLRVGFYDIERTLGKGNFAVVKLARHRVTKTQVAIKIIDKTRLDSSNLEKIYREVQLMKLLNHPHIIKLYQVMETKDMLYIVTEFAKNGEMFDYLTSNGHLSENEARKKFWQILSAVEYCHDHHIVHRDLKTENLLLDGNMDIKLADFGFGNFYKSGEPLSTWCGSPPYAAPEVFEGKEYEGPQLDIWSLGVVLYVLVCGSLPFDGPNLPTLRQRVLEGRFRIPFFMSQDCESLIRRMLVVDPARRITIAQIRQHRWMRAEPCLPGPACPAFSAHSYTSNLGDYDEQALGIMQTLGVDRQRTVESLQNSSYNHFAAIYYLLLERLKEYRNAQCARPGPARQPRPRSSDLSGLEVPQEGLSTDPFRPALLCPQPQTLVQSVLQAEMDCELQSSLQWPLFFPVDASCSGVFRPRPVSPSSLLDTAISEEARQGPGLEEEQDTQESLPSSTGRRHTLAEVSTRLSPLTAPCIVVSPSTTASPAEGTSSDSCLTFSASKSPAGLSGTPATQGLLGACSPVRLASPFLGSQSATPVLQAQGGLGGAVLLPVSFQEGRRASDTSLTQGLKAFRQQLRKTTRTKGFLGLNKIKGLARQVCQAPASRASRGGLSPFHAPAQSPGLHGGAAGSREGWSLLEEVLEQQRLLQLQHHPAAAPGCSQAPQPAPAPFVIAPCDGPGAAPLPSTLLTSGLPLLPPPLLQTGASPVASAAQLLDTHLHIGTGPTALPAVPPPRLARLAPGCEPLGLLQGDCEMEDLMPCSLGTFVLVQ
Sequence of Tyrosine-protein kinase CSK (Homo sapiens) (P41240 2-450 limits assumed): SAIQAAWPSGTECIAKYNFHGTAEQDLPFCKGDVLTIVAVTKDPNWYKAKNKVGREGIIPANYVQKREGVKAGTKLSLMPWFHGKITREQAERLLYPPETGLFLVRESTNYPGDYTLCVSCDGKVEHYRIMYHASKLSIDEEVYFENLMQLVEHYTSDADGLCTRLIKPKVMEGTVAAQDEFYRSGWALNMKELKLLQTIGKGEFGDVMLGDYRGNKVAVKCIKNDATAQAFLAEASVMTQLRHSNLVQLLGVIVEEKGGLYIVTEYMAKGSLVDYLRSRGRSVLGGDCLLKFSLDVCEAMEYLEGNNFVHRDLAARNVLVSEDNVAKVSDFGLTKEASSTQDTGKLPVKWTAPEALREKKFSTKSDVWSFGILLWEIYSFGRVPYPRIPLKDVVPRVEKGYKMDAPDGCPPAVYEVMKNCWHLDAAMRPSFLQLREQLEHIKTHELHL
Sequence of Fibroblast growth factor receptor 2 (Homo sapiens) (P21802 22-821 limits assumed): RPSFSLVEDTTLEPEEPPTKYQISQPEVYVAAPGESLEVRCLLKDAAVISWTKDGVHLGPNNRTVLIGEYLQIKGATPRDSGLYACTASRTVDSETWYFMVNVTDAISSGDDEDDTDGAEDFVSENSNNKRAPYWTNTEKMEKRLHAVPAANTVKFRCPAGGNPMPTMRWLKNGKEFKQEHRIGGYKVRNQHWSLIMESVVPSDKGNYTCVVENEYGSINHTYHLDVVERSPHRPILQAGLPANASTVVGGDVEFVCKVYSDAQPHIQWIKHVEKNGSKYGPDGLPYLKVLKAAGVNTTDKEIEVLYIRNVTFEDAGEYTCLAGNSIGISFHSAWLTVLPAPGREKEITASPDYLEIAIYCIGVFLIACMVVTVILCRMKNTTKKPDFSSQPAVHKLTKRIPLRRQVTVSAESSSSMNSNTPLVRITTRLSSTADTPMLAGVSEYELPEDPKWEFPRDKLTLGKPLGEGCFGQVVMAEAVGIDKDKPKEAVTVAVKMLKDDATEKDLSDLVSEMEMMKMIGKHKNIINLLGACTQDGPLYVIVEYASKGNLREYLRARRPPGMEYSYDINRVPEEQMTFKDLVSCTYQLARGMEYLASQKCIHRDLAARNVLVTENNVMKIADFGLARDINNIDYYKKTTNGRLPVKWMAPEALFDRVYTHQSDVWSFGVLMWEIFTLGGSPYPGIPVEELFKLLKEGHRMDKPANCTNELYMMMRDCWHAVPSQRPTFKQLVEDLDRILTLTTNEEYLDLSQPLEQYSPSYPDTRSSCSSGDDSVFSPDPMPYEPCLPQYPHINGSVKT
Sequence of Proto-oncogene tyrosine-protein kinase receptor Ret (Homo sapiens) (P07949 whole entry): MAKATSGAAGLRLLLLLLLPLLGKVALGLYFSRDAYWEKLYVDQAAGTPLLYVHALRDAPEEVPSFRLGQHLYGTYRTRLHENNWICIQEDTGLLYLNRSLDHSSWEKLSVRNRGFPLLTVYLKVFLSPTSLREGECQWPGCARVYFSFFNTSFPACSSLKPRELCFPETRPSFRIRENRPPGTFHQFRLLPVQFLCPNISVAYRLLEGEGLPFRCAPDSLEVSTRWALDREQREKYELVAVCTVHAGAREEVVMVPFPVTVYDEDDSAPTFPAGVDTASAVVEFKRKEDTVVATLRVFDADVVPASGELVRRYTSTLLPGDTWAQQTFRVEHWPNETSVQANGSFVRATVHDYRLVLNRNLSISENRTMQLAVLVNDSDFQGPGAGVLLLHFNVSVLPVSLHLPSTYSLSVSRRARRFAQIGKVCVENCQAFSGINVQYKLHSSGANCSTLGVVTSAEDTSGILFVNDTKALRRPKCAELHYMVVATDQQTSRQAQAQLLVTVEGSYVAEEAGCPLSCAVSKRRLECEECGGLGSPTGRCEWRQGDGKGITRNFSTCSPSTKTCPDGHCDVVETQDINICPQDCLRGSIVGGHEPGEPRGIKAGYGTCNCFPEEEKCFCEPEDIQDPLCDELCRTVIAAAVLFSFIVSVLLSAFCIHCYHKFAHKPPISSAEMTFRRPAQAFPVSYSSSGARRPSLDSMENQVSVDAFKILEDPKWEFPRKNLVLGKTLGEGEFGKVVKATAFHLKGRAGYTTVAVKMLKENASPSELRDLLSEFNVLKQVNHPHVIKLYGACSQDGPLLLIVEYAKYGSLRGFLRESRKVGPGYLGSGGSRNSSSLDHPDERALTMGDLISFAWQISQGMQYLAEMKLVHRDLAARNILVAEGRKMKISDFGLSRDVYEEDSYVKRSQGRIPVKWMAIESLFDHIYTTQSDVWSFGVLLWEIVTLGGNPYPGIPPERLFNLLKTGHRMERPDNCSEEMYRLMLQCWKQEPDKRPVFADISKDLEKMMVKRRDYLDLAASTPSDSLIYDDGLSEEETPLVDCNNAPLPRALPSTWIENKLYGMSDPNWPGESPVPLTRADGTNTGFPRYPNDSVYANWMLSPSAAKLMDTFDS
Sequence of Tyrosine-protein kinase Lyn (Homo sapiens) (P07948 2-512 limits assumed): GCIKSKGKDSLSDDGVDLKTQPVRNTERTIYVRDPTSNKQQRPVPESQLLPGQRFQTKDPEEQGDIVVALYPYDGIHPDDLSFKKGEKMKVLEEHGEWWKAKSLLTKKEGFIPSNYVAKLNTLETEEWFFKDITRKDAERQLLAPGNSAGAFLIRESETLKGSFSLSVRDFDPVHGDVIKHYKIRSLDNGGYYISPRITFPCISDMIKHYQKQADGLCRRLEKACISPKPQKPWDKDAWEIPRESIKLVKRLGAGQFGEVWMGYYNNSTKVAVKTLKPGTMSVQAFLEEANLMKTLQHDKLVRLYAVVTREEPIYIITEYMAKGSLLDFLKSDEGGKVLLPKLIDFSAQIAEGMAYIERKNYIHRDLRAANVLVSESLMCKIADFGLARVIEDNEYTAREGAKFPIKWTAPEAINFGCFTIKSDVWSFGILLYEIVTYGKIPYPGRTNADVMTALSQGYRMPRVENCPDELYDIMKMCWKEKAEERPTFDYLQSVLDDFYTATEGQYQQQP
Sequence of Mitogen-activated protein kinase 14 (Homo sapiens) (Q16539 whole entry): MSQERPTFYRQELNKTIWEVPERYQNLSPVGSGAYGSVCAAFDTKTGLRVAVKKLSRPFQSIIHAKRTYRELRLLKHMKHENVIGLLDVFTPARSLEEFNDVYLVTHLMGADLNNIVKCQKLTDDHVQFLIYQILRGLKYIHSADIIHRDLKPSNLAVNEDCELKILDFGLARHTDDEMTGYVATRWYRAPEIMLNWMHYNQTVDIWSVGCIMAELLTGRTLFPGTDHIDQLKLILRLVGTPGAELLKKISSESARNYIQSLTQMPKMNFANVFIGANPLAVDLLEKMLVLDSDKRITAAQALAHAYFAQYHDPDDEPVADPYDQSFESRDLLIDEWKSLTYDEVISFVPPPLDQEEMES

SMILES: Cc1ccc(NC(=O)c2cccc(C(F)(F)F)c2)cc1N1Cc2cnc(N)nc2N(C)C1=O
- inhibition [1]: 91.6%
- inhibition [2]: 97.8%
- inhibition [3]: 93.5%
- inhibition [4]: 99.4%
- Activity (OCI-AML-3 [5]): 14.9%
- inhibition [6]: 96.9%
- inhibition [7]: 99.1%
- inhibition [8]: 98.9%
- inhibition (Activated CDC42 kinase 1 [9]): Dose-dependent effect
- inhibition [10]: 98.7%
- inhibition [11]: 99%
- inhibition [12]: 99.1%
- Activity (OCI-AML-3 [13]): Active
- Activity (BaF3 [14]): Active
- inhibition [15]: 93.8%
- inhibition [16]: Dose-dependent effect
- MSD (BaF3 [17]): 35 days
- inhibition [18]: 99.4%
- inhibition (Activated CDC42 kinase 1 [19]): 100%
- Cmax [20]: 2410 ng/mL
- inhibition [21]: 98.9%
- inhibition [22]: 98.9%
- inhibition [23]: 99.7%
- Tmax [24]: 2.7 h

SMILES: CC(=O)N1CCN(c2ccc(Nc3ncc4c(n3)N(C)C(=O)N(c3cc(NC(=O)c5cccc(C(F)(F)F)c5)ccc3C)C4)cn2)CC1
- Activity (BaF3 [25]): Active
- inhibition (Activated CDC42 kinase 1 [9]): Dose-dependent effect
- Activity (OCI-AML-3 [13]): Active
- inhibition [16]: Dose-dependent effect
